An excerpt weighted towards active compounds, which were near 2.4% of everything screened.
Neddylation inh = inhibitors of cullin neddylation, primary screen, biochemical, TR-FRET, uHTS, NAE and Ubc12 | inhibition, % at 25 µM | 360,000 compounds, 0.58% hits | NEDD8-conjugating enzyme Ubc12 (Homo sapiens) + NEDD8-activating enzyme E1 regulatory …; in the data active means inhibition above about 36%
Rin1 Abl inh = inhibitors of Rin1-Abl protein binding, primary screen, biochemical, TR-FRET | Tyrosine-protein kinase ABL1 (Homo sapiens) + Ras and Rab interactor 1 (Homo sapiens), … | inhibition, % at 7.35 µM | 360,000 compounds, 0.4% hits; in the data active means inhibition above about 5%, passing the limit was not always enough
Rpn11 block = Rpn11 (PSMD14) deubiquitinase inhibitors, primary screen, biochemical, fluorescence polarization, uHTS; 26S proteasome non-ATPase regulatory subunit 14 (Homo sapiens), O00487; inhibition, % at 20 µM; 360,000 compounds, 0.59% hits; human 26S proteasome, Ub4-pepOG fluorescence polarization; 20S core pre-blocked with epoxomicin;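 active means inhibition at 20 µM, scaled to each plate's controls, above about 33%, limit read from the data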
Target sequence (O00487 whole entry, looked up): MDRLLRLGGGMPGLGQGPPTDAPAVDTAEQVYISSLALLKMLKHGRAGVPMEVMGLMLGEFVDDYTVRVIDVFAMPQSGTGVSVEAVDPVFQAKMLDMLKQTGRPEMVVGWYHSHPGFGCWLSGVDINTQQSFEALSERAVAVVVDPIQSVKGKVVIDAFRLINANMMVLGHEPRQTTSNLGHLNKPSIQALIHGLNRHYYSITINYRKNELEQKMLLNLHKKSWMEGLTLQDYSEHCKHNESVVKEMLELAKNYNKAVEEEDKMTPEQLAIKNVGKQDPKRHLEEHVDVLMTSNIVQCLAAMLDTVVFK
HNF4A DNA FP = change in binding of human HNF4A to DNA, primary screen, biochemical, fluorescence polarization, FITC-DNA; Hepatocyte nuclear factor 4-alpha (Homo sapiens), P41235; 1 h; activity change, % at 10 µM; 360,000 compounds, 0.3% hits; in the data active means activity change above about 30%, passing the limit was not always enough
TPT1 inhibitor = Candida albicans TPT1 enzyme inhibitors, primary screen, biochemical, fluorescence polarization. tRNA 2'-phosphotransferase TPT1 (Candida albicans SC5314). inhibition, % at 5 µM. recombinant caTPT1, FP RNA substrate dephosphorylation. 300,000 compounds, 0.81% hits;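 active means inhibition above the mean of all tested compounds plus 3 SD, set per screening campaign, cut at about 24% in these data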
CSN inh = inhibitors of CSN-mediated cullin deneddylation, primary screen, biochemical, fluorescence polarization, uHTS; COP9 signalosome complex subunit 5 (Homo sapiens), Q92905; Purified CSN, SCF-Nedd8-OG deneddylation; inhibition, % at 12.5 µM; 360,000 compounds, 0.38% hits;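 active means pattern-corrected inhibition above about 35%, with an unprinted fluorescence ratio check between 0.5 and 1.5, limit read from the data, passing the limit was not always enough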
Target sequence (Q92905 whole entry, looked up, one chain of several): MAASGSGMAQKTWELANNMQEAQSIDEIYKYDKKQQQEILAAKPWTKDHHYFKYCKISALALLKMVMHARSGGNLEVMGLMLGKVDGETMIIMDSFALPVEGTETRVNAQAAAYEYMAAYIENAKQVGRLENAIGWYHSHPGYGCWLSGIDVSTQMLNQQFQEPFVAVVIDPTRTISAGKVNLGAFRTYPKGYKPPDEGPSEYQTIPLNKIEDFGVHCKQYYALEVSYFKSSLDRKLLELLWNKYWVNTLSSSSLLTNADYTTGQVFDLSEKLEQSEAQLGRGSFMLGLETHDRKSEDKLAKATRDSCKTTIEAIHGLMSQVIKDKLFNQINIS
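assay system = purified human Csn5 enzyme expressed in HEK293T cells | amount = 0.24 nM enzyme | buffer or medium = Tris/NaCl/DTT buffer, pH 7.5 | reagent = 10 nM SCFSkp2-Nedd8OG | compound = one concentration, 12.5 µM, 0.25% DMSO | times = 90 min reaction at room temperature | signal = FP | read-out basis = % inhibition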
Rin1 Abl conf = Rin1-Abl binding inhibitor retest, confirmation, biochemical, TR-FRET | AID 602124, 2011 | inhibition, % at 7.35 µM | 1,300 compounds, 49% hits | purified proteins | shares compounds with Rin1 Abl inh
GFP quencher = GFP fluorescence inhibitors and quenchers, artefact control for Rin1-Abl interaction inhibitor project, biochemical; shares compounds with Rin1 Abl inh; inhibitors/quenchers counterscreen; inhibition, % at 6.75 µM; 1,300 compounds, 8.5% hits; AID 602125, 2011;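 further: ABL1-eGFP fusion protein alone without its partner RIN1-SBP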
GFP quench dose = GFP fluorescence inhibitors and quenchers, dose response, artefact control for Rin1-Abl interaction inhibitor project, biochemical; 230 tested, under 10 active; AID 602182, 2012; shares compounds with Rin1 Abl inh; GFP fluorescence interference/quenching counterscreen; IC50, µM; call rule not given here;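 further: ABL1-eGFP fusion protein alone without its RIN1 binding partner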
Large screens that a line does not name were inactive (follow-up assays come after a bar, where shown). Unless noted, no stated cut-off is given here; in the data, active means inhibition above about 6.5%; inactive means the rest.

CN(C)c1ccc(CNC(=O)C2(C)Cc3c(-c4cccc(C(N)=O)c4)ccnc3O2)cc1 (stereo not drawn)	Rin1 Abl inh 16 (no result: TPT1 inhibitor) | Rin1 Abl conf 8.3 | GFP quencher inactive
COc1cc(NC(=O)c2cc(-c3ccc4c(c3)OCO4)on2)cc(OC)c1OC	Rin1 Abl inh 12 | Rin1 Abl conf inactive | GFP quencher inactive
CCc1cc(=O)[nH]c(SCC(=O)N2CCC(Cc3ccccc3)CC2)n1	none
CC(=O)OC1CCC2C3CCc4cc(OP(=O)(N5CC5)N5CC5)ccc4C3CCC12C (stereo not drawn)	none (no result: TPT1 inhibitor)
NC(CO)C(=O)NNCc1ccc(O)c(O)c1O (stereo not drawn)	Rin1 Abl inh 37 | Rin1 Abl conf 29 | GFP quencher inactive
CCCCCNC(=O)C(c1ccc(-c2ccccc2)cc1)n1c(=O)c(-c2ccccc2)nc2ccccc21 (stereo not drawn)	none (no result: Rin1 Abl inh, Rpn11 block, TPT1 inhibitor)
C[C@H](CO)N1C[C@H](C)[C@@H](CN(C)Cc2ccc(-c3ccccc3)cc2)Oc2c(NS(=O)(=O)c3cccs3)cccc2C1=O	Rin1 Abl inh 16 (no result: TPT1 inhibitor) | Rin1 Abl conf 16 | GFP quencher inactive
S=C(c1ccc2c(c1)OCO2)N1CCOCC1	none
N#Cc1ccc(NC(=O)Nc2cccc(C#N)c2)cc1	Rin1 Abl inh 8.0 (no result: TPT1 inhibitor) | Rin1 Abl conf inactive | GFP quencher inactive
Cc1nc2ccccc2c(=O)n1/N=C/c1ccc(O)c(O)c1O	Rin1 Abl inh 27 | Rin1 Abl conf 15 | GFP quencher 23
CCN(CC)c1ncnc2c1ncn2[C@H]1CN(Cc2ccncc2)C[C@@H](CO)O1	Rin1 Abl inh 7.7 (no result: TPT1 inhibitor) | Rin1 Abl conf inactive | GFP quencher inactive
O=C(c1ccncc1)N1CCN(C2CCCCC2)CC1	Rin1 Abl inh 10 | Rin1 Abl conf inactive | GFP quencher inactive
NC(=O)c1cccc(-c2ccnc3c2CC(C(=O)Nc2ccccc2)O3)c1 (stereo not drawn)	Rin1 Abl inh 12 (no result: TPT1 inhibitor) | Rin1 Abl conf 8.6 | GFP quencher inactive
CCOC(=O)C1(Cc2ccccc2)CCN(Cc2cn[nH]c2-c2ccccc2)CC1	Rin1 Abl inh 9.5 | Rin1 Abl conf inactive | GFP quencher inactive
Cc1ccc(C(=O)N/C(=C\c2ccc(-c3cccc([N+](=O)[O-])c3)o2)C(=O)NC(C)(C)C)cc1	none
O=C1CCCC/C1=C/NCc1ccc(F)cc1	none
Cc1cccc(C)c1NC(=O)C(c1ccncc1)n1c(=O)c(-c2ccco2)nc2ccccc21 (stereo not drawn)	none (not shown: Neddylation inh, Rin1 Abl inh, Rpn11 block, TPT1 inhibitor)
CCOc1ccc(S(=O)(=O)n2ccnc2C)cc1	none (no result: Neddylation inh, Rin1 Abl inh, Rpn11 block, HNF4A DNA FP, CSN inh)
COc1ccc(OC)c(NC(=O)COC(=O)CC2CCCCC2)c1	none (no result: TPT1 inhibitor)
O=C(c1ccco1)N1CCc2[nH]nc(-c3ccc(Cl)cc3)c2C1	Rin1 Abl inh 16 | Rin1 Abl conf inactive | GFP quencher inactive
COc1ccc([C@H]2CC(=O)C[C@@H](CCn3cc(-c4nccn4C)nn3)O2)cc1	none (no result: Rin1 Abl inh, Rpn11 block, TPT1 inhibitor)
CC(=O)Nc1ccc(-c2ccnc3c2CC(C)(C(=O)NCc2ccc(N4CCN(C)CC4)cc2)O3)cc1 (stereo not drawn)	Rin1 Abl inh 8.7 (no result: TPT1 inhibitor) | Rin1 Abl conf 6.6 | GFP quencher inactive
O=C(CN(CCO)c1ccccc1)Nc1ccc(Cl)c(S(=O)(=O)N2CCOCC2)c1	none
CN(C(=O)CCc1nnc(-c2ccc(-c3ccccc3)cc2)o1)C1CCOCC1	Rin1 Abl inh 8.8 | Rin1 Abl conf inactive | GFP quencher inactive
COc1ccc(NC(=O)C2(C)Cc3c(-c4cccc(C(N)=O)c4)ccnc3O2)cc1 (stereo not drawn)	Rin1 Abl inh 10 (no result: TPT1 inhibitor) | Rin1 Abl conf inactive | GFP quencher inactive
O=C(CCO)c1ccc(O)cc1	Rin1 Abl inh 29 | Rin1 Abl conf 33 | GFP quencher inactive | GFP quench dose inactive
COc1ccc(Cc2nnc(NC(=O)c3cccs3)s2)cc1OC	none
O=C(CCCCC(=O)NCCCc1ccccc1)NCCCc1ccccc1	none
Cc1cc(C)cc(NC(=O)/C(C#N)=C/c2cn(CC(=O)NCc3ccco3)c3ccccc23)c1	none (not shown: Neddylation inh)
O=C(COC(=O)CNC(=O)c1ccco1)NCCN1C(=O)CSC1=O	Rin1 Abl inh 5.0 | Rin1 Abl conf inactive | GFP quencher inactive
COc1cccc(CN(C)C(=O)c2cc(S(=O)(=O)N3CCCC3)ccc2C)c1OC	Rin1 Abl inh 8.9 (no result: TPT1 inhibitor) | Rin1 Abl conf inactive | GFP quencher inactive
Cc1ccc(NC(=O)COC(=O)Cc2c[nH]c3ccccc23)cc1F	Rin1 Abl inh 10 (no result: TPT1 inhibitor) | Rin1 Abl conf inactive | GFP quencher inactive
CC(C)(C)Nc1nc(-c2ccc3c(c2)CCN3C(=O)C2CC2)cs1	none
Cc1nc2ccccc2n1S(=O)(=O)c1cc(C(=O)O)ccc1Cl	Rin1 Abl inh 8.3 | Rin1 Abl conf inactive | GFP quencher inactive
CN(C)c1ccc(CNC(=O)C2Cc3c(-c4cccc(C(N)=O)c4)ccnc3O2)cc1 (stereo not drawn)	Rin1 Abl inh 7.0 (no result: TPT1 inhibitor) | Rin1 Abl conf 7.2 | GFP quencher inactive
Cc1c(CCC(=O)NCCCn2ccnc2)c(=O)oc2c(C)c3oc4c(c3cc12)CCCC4	none (not shown: Neddylation inh)
CN(C)c1ccc(CNC(=O)C2(C)Cc3c(-c4ccccc4)ccnc3O2)cc1 (stereo not drawn)	none (no result: TPT1 inhibitor)
CN(C)c1ncnc2c1ncn2[C@H]1CN(Cc2ccc(Cl)cc2)C[C@@H](CO)O1	Rin1 Abl inh 6.9 (no result: TPT1 inhibitor) | Rin1 Abl conf inactive | GFP quencher inactive
COc1ccccc1/C=[N+](\[O-])C1SC(=S)N(C)C1(C)C (stereo not drawn)	Rin1 Abl inh 6.8 | Rin1 Abl conf inactive | GFP quencher inactive
Cc1ccccc1NC(=O)Cn1c(CCC(=O)O)ccc1-c1cccs1	none
O=C(CN1C(=O)C(=O)N(C2CCCC2)C1=O)Nc1cc(Cl)ccc1[N+](=O)[O-]	none (no result: TPT1 inhibitor)
Cc1ccsc1C(=O)OCC(=O)NC1CCCC(C)C1C (stereo not drawn)	none (no result: TPT1 inhibitor)
O=C(CCC(=O)Nc1nnc(C2CCCCC2)s1)Nc1ccc(F)cc1	none

Bioassay records deposited in PubChem BioAssay by several laboratories.
